Assay results published in article PMC10586019 (ACS Omega, 2023).
≈ marks a conversion by molar mass, not a printed value. Where “and” joins values, the source holds several entries; their conditions need not be identical. Identical values can stand only once. One block for each compound: values may come before it. Where a SMILES comes first, the peptide text is derived from it. Where no end group is shown, it is not given here. [ ]: non-standard residue; d: D form. Orn = NCCC[C@H](N)C(=O)O; Ahx = NCCCCCC(=O)O

What was measured:
[1] = system: Caco-2; assay: MTT viability test, Caco-2 colon cancer cells; format: cell-based; details: Caco-2, MTT
[2] = MTT cytotoxicity, HEK-293 control cells; format: cell-based; details: Caco-2
Procedure, shortened: (§1)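 Cells are grown in RPMI-1640 with 10% FBS, seeded at 1 × 10^4 per well, and synchronized for 24 h. Medium is replaced with peptide (0–200 μg/mL) in the same medium for 2 h at 37 °C. MTT (5 mg/mL solution) is added for 4 h at 37 °C, and formazan is dissolved in DMSO for 30 min at 37 °C. Absorbance is read at 570 nm.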

[3] = system: HEK-293; assay: MTT cytotoxicity, HEK-293 control cells; format: cell-based; details: for CC50 HEK-293: MTT, peptide 0-200 μg/mL, 2 h, 37 °C, n = 3; for Selectivity Index HEK-293/HT-29: SI = CC50/IC50
Procedure, shortened: as §1

[4] = MTT cytotoxicity, Vero control cells; format: cell-based; details: Caco-2
Procedure, shortened: as §1

[5] = system: Vero cells; assay: MTT cytotoxicity, Vero control cells; format: cell-based; details: for CC50 Vero: MTT, peptide 0-200 μg/mL, 2 h, 37 °C, n = 3; for Selectivity Index Vero/HT-29: SI = CC50/IC50
Procedure, shortened: as §1

[6] = system: human fibroblasts; assay: MTT cytotoxicity, fibroblasts control cells; format: cell-based; details: for CC50 fibroblasts: MTT, peptide 0-200 μg/mL, 2 h, 37 °C, n = 3; for Selectivity Index fibroblasts/HT-29: SI = CC50/IC50
[7] = Hemolytic activity; format: cell-based, human; details: Caco-2
Procedure, shortened: (§2)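 Erythrocytes from healthy O+ donors (EDTA blood) are spun at 500 rpm and washed 3× in 0.9% saline. Peptide (final 200 to 6.2 μg mL−1) is mixed 1:1 with 2% hematocrit suspension for 2 h at 37 °C, then spun 2500 rpm for 5 min. Supernatant A450 is read. Positive controls are distilled water and Tween 20; the negative is 0.9% saline. The readout is the concentration causing 10% hemolysis.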

[8] = system: erythrocytes; assay: Hemolytic activity; format: cell-based, human; details: SI = hemolysis10%/IC50
Procedure, shortened: as §2

[9] = MTT cytotoxicity, fibroblasts control cells; format: cell-based, human; details: Caco-2
[10] = system: Galleria mellonella; assay: Galleria mellonella toxicity test; format: in vivo; details: 20-100 mg/Kg, 10 days, Kaplan-Meyer, n = 2
[11] = system: Du-145; assay: MTT viability test, Du-145 prostate cancer cells; format: cell-based; details: for IC50 Du-145: peptide 0-200 μg/mL during 2 h, mean ± SE n = 3; for IC50: read-out: IC50 Du-145, peptide 0-200 μg/mL during 2 h, mean ± SE n = 3
Procedure, shortened: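 Du-145 cells are seeded at 1 × 10^4 per well and synchronized for 24 h. They are exposed to peptide (0–200 μg/mL) in medium for 2 h at 37 °C. MTT (5 mg/mL solution) is added for 4 h at 37 °C, DMSO solubilization runs 30 min at 37 °C, and A570 is read. Data are mean ± SE, n = 3.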

[12] = system: Galleria mellonella; details: at 33 mg/kg; cited from earlier work

Compound: N=C(N)NCCC[C@H](NC(=O)[C@H](Cc1c[nH]c2ccccc12)NC(=O)[C@H](CCC(N)=O)NC(=O)[C@H](Cc1c[nH]c2ccccc12)NC(=O)[C@H](CCCNC(=N)N)NC(=O)[C@H](Cc1c[nH]c2ccccc12)NC(=O)[C@H](CCC(N)=O)NC(=O)[C@H](Cc1c[nH]c2ccccc12)NC(=O)[C@H](CCCNC(=N)N)NC(=O)CCCCCN)C(N)=O [Ahx-[Pal]] (H-[Ahx]RWQWRWQWR-NH2)
decrease of IC50 in Caco-2 cells compared to the parent peptide RWQWRWQWR [1]: approx. 50%
selectivity ratio [2]: 2.2
CC50 HEK-293 [3]: 86 μM and 132 μg/mL
Selectivity Index HEK-293/HT-29 [3]: 0.7
selectivity ratio [4]: 1
CC50 Vero [5]: 40 μM and 64 μg/mL
Selectivity Index Vero/HT-29 [5]: 0.3
CC50 fibroblasts [6]: 98 μM and 157 μg/mL
Selectivity Index fibroblasts/HT-29 [6]: 0.8
selectivity ratio [7]: > 3.1
Selectivity Index erythrocytes/HT-29 [8]: >1.1

Compound: N=C(N)NCCC[C@H](NC(=O)[C@H](Cc1c[nH]c2ccccc12)NC(=O)[C@H](CCC(N)=O)NC(=O)[C@H](Cc1c[nH]c2ccccc12)NC(=O)[C@@H](N)CCCNC(=N)N)C(=O)N[C@@H](Cc1c[nH]c2ccccc12)C(=O)N[C@@H](CCC(N)=O)C(=O)N[C@@H](Cc1c[nH]c2ccccc12)C(=O)N[C@@H](CCCN)C(N)=O [^9[Orn] [Pal]] (H-RWQWRWQW[Orn]-NH2)
decrease of IC50 in Caco-2 cells compared to the parent peptide RWQWRWQWR [1]: approx. 50%
fold increase in potency against Caco-2 versus parent peptide [1]: 2 fold
selectivity ratio [2]: 1.3
CC50 HEK-293 [3]: 51 μM and 74 μg/mL
Selectivity Index HEK-293/HT-29 [3]: 0.5
selectivity ratio [4]: 1.2
CC50 Vero [5]: 46 μM and 67 μg/mL
Selectivity Index Vero/HT-29 [5]: 0.4
selectivity ratio [9]: 1.4
CC50 fibroblasts [6]: 55 μM and 79 μg/mL
Selectivity Index fibroblasts/HT-29 [6]: 0.5
selectivity ratio [7]: > 3.4
Selectivity Index erythrocytes/HT-29 [8]: >1.3
toxicity [10]: did not show any significant toxicity
IC50 Du-145 [11]: 89 µg/mL (≈ 61.6 µM)
IC50 [11]: 62 µM

Compound: N.N.[Cl][Pt][Cl] [cisplatin]
mortality in Galleria (previous study) [12]: 60%

IC50 Du-145 [11]: 60 µg/mL
IC50 [11]: 40 µM
Compound: RWQWRWQWR-NH2 [[Pal]]
selectivity ratio [2]: 0.8
CC50 HEK-293 [3]: 68 μM and 101 μg/mL
Selectivity Index HEK-293/HT-29 [3]: 0.7
selectivity ratio [4]: 0.2
CC50 Vero [5]: 21 μM and 31 μg/mL
CC50 fibroblasts [6]: > 134 μM and > 200 μg/mL
selectivity ratio [7]: 1.6
Selectivity Index erythrocytes/HT-29 [8]: 1.3
